ADAM17 inh = inhibitors of human ADAM17 | P78536 | recombinant ADAM17, EDANS/DABCYL FRET peptide cleavage | inhibition, % at 6.95 µM | 370,000 compounds, 0.83% hits;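 active means inhibition above the mean of compounds lying between control limits plus 3 SD, set per campaign, cut at about 8.5% in these data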;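 further: 0% = DMSO-only wells as the low control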
Tn6 DDE FP = DD(E)-Tn6 binding inhibition, primary FP screen | P02675 | inhibition, % at 8.3 µM | 370,000 compounds, 0.21% hits | Fibrin DD(E) TRITC-Tn6 fluorescence polarization displacement;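 active means inhibition above a per-campaign cutoff: mean of compounds within control limits plus 3 SD, cut at about 15% in these data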;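 further: 0% = median of all compound wells on the plate and 100% = blocking peptide control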
PLC-beta3 inh = inhibitors of human phospholipase C beta3; Q01970; Purified PLC-beta3, fluorogenic substrate, fluorescence; inhibition, % at 12.2 µM; 370,000 compounds, 0.18% hits; AID 720704; in the data active means inhibition above about 11%;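 further: 0% = median of compound wells on plate and 100% = full blocker control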
Target sequence (Q01970 whole entry, looked up): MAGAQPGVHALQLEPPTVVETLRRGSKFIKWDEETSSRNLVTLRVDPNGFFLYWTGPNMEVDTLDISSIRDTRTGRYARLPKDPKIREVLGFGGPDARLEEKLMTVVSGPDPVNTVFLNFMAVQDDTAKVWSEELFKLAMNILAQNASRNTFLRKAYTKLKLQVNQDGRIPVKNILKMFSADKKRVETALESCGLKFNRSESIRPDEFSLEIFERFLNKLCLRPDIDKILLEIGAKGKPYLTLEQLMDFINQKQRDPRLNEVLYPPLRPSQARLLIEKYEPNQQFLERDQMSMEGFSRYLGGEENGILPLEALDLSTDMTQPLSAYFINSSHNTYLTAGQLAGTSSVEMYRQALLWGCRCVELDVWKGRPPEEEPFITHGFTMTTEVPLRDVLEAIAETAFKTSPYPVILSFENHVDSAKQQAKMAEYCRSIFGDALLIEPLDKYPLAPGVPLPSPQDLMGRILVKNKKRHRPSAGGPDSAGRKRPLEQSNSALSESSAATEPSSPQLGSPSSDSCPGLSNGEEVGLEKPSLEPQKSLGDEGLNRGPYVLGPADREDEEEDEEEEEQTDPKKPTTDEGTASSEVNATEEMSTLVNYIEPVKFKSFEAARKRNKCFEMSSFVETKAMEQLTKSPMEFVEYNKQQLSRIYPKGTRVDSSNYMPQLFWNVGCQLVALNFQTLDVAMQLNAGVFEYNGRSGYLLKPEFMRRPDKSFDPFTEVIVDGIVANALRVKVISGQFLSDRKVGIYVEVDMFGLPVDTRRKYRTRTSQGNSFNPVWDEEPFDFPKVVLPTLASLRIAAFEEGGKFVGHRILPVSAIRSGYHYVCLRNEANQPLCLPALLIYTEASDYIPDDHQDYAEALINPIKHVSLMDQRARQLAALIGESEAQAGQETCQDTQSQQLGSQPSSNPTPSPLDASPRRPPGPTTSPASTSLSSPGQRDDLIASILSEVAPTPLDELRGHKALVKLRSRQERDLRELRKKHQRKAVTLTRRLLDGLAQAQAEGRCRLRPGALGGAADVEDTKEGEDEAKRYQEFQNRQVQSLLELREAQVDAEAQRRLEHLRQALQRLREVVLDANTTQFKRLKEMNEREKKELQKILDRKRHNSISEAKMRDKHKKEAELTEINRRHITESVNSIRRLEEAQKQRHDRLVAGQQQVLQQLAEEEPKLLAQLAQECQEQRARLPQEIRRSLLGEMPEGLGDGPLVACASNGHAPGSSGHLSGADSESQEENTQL
PLCg1 inh = blocks human PLC-gamma1 enzyme activity; purified PLC-gamma1, fluorogenic substrate, fluorescence; 370,000 compounds, 0.84% hits; inhibition, % at 12.2 µM
Tn7 DDE FP = inhibitors of Tn7 peptide binding to human fibrin DD(E); P02675; FP displacement of FITC-Tn7 peptide from fibrin DD(E); 0% = median of compound wells per plate; inhibition, % at 8.3 µM; 370,000 compounds, 0.13% hits; AID 720508;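 active means inhibition above the mean of compounds falling within the control limits plus 3 SD of them, cut at about 14% in these data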;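 further: 0% = plate median of compound wells and 100% = 10 µM Aha-Tn7 peptide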
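Assay system: human fibrin DD(E). Input: DD(E) 2 µM final. Medium: Tris buffer with calcium and detergent, pH 7.8. Compound dosing: single point at 8.3 µM. Timing: 10 min plus 3 h, room temperature. Technique: fluorescence polarization of the labelled Tn7 tracer. Read-out: percent inhibition. Replicates: singlicate testing.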
ADAM10 inh = inhibits human ADAM10; O14672; recombinant ADAM10, EDANS/DABCYL FRET peptide cleavage, 3 h; inhibition, % at 7 µM; 370,000 compounds, 0.62% hits;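 active means inhibition above a per-campaign cutoff equal to the mean of compounds falling between control-based bounds plus 3 SD, cut at about 20% in these data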;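 further: 0% = DMSO wells while the 100% control is not disclosed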
PLCg1 ctr = inhibits human PLC-gamma1 in PLC-beta3 counter-screen. shares compounds with PLCg1 inh. purified PLC-gamma1, fluorogenic substrate, fluorescence. inhibition, % at 12.3 µM. 3,300 compounds, 3.1% hits. AID 743258
PLCb3 confirm = human PLC-beta3 inhibition, confirmation; purified PLC-beta3, fluorogenic substrate fluorescence; 3,300 compounds, 1% hits; AID 743261; inhibition, % at 12.3 µM; shares compounds with PLCg1 inh; in the data active means inhibition above about 11%
* marks the source's active call; other numbers are inactive results; · = no result given. Only some compounds are listed: those with a hit (about 2.3% of all), similar ones and a draw of the others. Unless noted, no stated cut-off is given here; in the data, active means inhibition above about 9.5%; inactive means the rest.

SMILES | ADAM17 inh | Tn6 DDE FP | PLC-beta3 inh | PLCg1 inh | Tn7 DDE FP | ADAM10 inh | PLCg1 ctr | PLCb3 confirm
CCC(=O)N1CC2(CC(c3cccc(NC(=O)CC(c4ccccc4)c4ccccc4)c3)=NO2)C[C@H]1C(N)=O (some centres undefined) | 4 | 0 | -1 | 1 | -7 | 7 | · | ·
Clc1ccccc1CNc1ncnc2nc[nH]c12 | -5 | 0 | -1 | -2 | 3 | -8 | · | ·
Cc1ccc(NC(=O)CSc2n[nH]c(-c3ccco3)n2)c(C)c1 | -6 | -4 | -12 | 10* | 4 | -3 | 0 | -7
Cc1cc(=O)[nH]c(N2CCCC2)n1 | 2 | -8 | 5 | 12* | -1 | 7 | -9 | -3
Cc1ccc(C)c(NS(=O)(=O)c2ccc(NC(=O)CSc3ccc(Cl)cc3)cc2)c1 | -3 | 2 | -2 | -3 | 3 | 6 | · | ·
C/C(=N/NC(=O)CSc1nnc(-c2ccccc2)n1-c1ccc(Cl)cc1)c1cccc(O)c1 | 2 | 6 | 3 | -1 | 0 | 6 | · | ·
O=C(O)CCCNS(=O)(=O)c1ccc(F)cc1 | 0 | -7 | 6 | 9.7* | 3 | 1 | -7 | -5
C[C@H](CO)N1C[C@H](C)[C@@H](CN(C)S(=O)(=O)c2cccs2)Oc2ccc(NC(=O)Nc3ccc4c(c3)OCO4)cc2C1=O | 3 | -2 | -2 | -4 | 5 | 0 | · | ·
CN1[C@@H]2CC[C@H]1CC(OC(=O)C(CO)c1ccccc1)C2 (some centres undefined) | -1 | -2 | 0 | 2 | 8 | 2 | · | ·
O=C(c1cc2cccc([N+](=O)[O-])c2oc1=O)N1CCOCC1 | -5 | -1 | -5 | 12* | 8 | -12 | -6 | 0
CCC(C)Nc1nc2c(c(=O)[nH]c(=O)n2C)n1CCCc1ccccc1 (centres undefined) | 1 | -1 | -4 | 10* | -6 | 2 | -6 | -3
O=[N+]([O-])c1ccc(NCCNc2ccc([N+](=O)[O-])cc2)cc1 | -2 | 6 | 3 | 1 | 8 | -2 | · | ·
COC(=O)[C@]12C[C@H](CC(=O)N3CCCC3)C(=O)N(Cc3cccc4ccccc34)C1=C[C@H](COCc1ccccc1)O[C@@H]2C | 7 | 7 | 3 | 9.5* | -5 | 9 | 4 | 7
OC(c1ccccc1)(c1ccccc1)C1CCN(CCCNc2ccccc2Br)CC1 | 3 | 6 | 2 | 5 | -6 | 8 | · | ·
CCCCn1c(CCCNC(=O)c2ccco2)nc2ccccc21 | -2 | 7 | 4 | 12* | 7 | 3 | -6 | -6
CO/N=C/c1cc([N+](=O)[O-])ccc1Sc1ccc(C)cc1 | 3 | 1 | 4 | 10* | 0 | 2 | -14 | -14
C[C@H](NC(=O)c1ccc(Br)cc1)C(=O)NCc1ccc(S(N)(=O)=O)cc1 | 0 | 4 | 6 | 9.6* | 1 | 6 | -2 | -3
COc1ccc(Cc2nnc(NC(=O)C3CC(=O)N(c4ccc(OC)cc4)C3)s2)cc1 (centres undefined) | -2 | 3 | -11 | 0 | 7 | 6 | · | ·
CC(=O)N1CCN(C2=NC(=O)N(c3ccc(Br)cc3)C(=O)C2)CC1 | -2 | -1 | -5 | -3 | 5 | -7 | · | ·
O=C(NCCOc1ccccc1)c1ccc2c(c1)OCO2 | 2 | -5 | 3 | 13* | -4 | -2 | 0 | -3
CC1CCN(CC(CS(=O)(=O)c2ccc([N+](=O)[O-])cc2)N2CCC(C)CC2)CC1 (centres undefined) | -1 | 4 | 11* | 5 | 7 | 11 | -6 | -4
O=C(NCc1cccs1)c1cc(-c2ccccc2)nc2ccccc12 | 2 | 10 | -3 | -1 | 1 | -13 | · | ·
O=C(C[n+]1cc(-c2ccc(F)cc2)n2c1CCC2)Nc1nc(-c2ccc(F)cc2)cs1 | 2 | -3 | 8 | 12* | 0 | 8 | 0 | -35
